Data as given in ChEMBL document CHEMBL1122372, “Synthesis of aminomethyl-substituted cyclic imide derivatives for evaluation as anticonvulsants” (J Med Chem, 1983).
Calls of active or inactive are those of the source. No cut-off for these calls is given here.

Columns and labels:
Mus musculus [1] = test: Tested for anti maximal electroshock activity at 4 h; - denotes inactive up to 600 mg/kg; format: functional, organism-based; parameters: dose 600 mg/kg
How it was run: (§1)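 Phase I screen in mice run by the NINCDS Antiepileptic Drug Development Program. Four mice per dose, scored 0.5 and 4 h after dosing, for prevention of tonic hindlimb extension following maximal electroshock. Doses were 30, 100, 300 or 600 mg/kg. Activity is the lowest dose protecting at least one of four animals, provided a second trial confirms it.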

[2] = Tested for neurotoxicity in rotarod test; format: toxicity, organism-based; settings: mouse, in vivo
How it was run: (§2)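 Phase I rotarod neurotoxicity in mice, run by the NINCDS Antiepileptic Drug Development Program. Doses were 30, 100, 300 or 600 mg/kg. Deaths from respiratory depression were counted among four animals given 600 mg/kg.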

Mus musculus [3] = test: Anti-pentylenetetrazole activity at 0.5 h; - denotes inactive up to 600 mg/kg; format: functional, organism-based; parameters: dose 600 mg/kg
How it was run: (§3)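 Phase I screen in mice run by the NINCDS Antiepileptic Drug Development Program. Four mice per dose, scored 0.5 and 4 h after dosing, for protection against seizures induced by 85 mg/kg subcutaneous pentylenetetrazole. Dose levels were 30, 100, 300 and 600 mg/kg. Activity is the lowest dose at which at least one of four animals is protected, confirmed in a second trial.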

Mus musculus [4] = test: Tested for anti-pentylenetetrazole activity in mice at 4 h; - denotes inactive up to 600 mg/kg; format: functional, organism-based; parameters: dose 600 mg/kg; how it was run: as §3
Mus musculus [5] = species: Mus musculus; test: Effective dose against maximal electroshock seizures in mice, at 0.5 h; format: functional
How it was run: (§4)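 Phase II quantification in mice by the NINCDS Anticonvulsant Drug Development Program. Median effective dose against maximal electroshock-induced seizures, measured at the time of peak effect, 0.5 h. The 95% confidence intervals come from probit analysis.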

Mus musculus [6] = test: Tested for rotarod neurotoxicity, number of deaths from respiratory depression among four animals given a dose 600 mg/kg was reported; settings: in vivo
Mus musculus [7] = species: Mus musculus; test: (§5) Effective dose against maximal electroshock seizures in mice, at 0.5 hr; format: functional
How it was run: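 Phase II quantification in mice under the NINCDS Antiepileptic Drug Development Program. Protection against maximal electroshock, scored as prevention of tonic hindlimb extension, was measured at the time of peak effect, 0.5 h after dosing. Median effective dose was derived by probit analysis with 95% confidence intervals.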

Mus musculus [8] = test: Tested for anti maximal electroshock activity at 0.5 hr […]; += Compound is active at 300 mg/kg; format: functional, organism-based; how it was run: as §1
Mus musculus [9] = test: Tested for rotarod neurotoxicity, number of deaths from respiratory depression among four animals given a dose 600 mg/kg was reported; inactive; format: functional
Mus musculus [10] = test: Anti-pentylenetetrazole activity at 0.5 hr in mice […]; += Compound is active at 300 mg/kg; format: functional, organism-based; how it was run: as §3
Mus musculus [11] = test: Anti-pentylenetetrazole activity; - denotes inactive up to 600 mg/kg; format: functional, organism-based; parameters: dose 600 mg/kg; how it was run: as §3
[12] = Tested for Neurotoxicity in rotarod test; format: toxicity, organism-based; settings: mouse, in vivo; how it was run: as §2
Mus musculus [13] = test: Tested for rotarod neurotoxicity, number of deaths from respiratory depression among four animals given a dose 600 mg/kg was reported; format: organism-based; parameters: dose 600 mg/kg; settings: in vivo
Mus musculus [14] = species: Mus musculus; test: as §5; format: functional; how it was run: as §4; remark: listed apart in the source
Mus musculus [15] = test: Tested for anti maximal electroshock activity at 4 h; += Compound is active at 300 mg/kg; format: functional, organism-based; parameters: dose 300 mg/kg; how it was run: as §1
[16] = Tested for rotarod neurotoxicity at dose 300 mg/kg; format: organism-based; parameters: dose 300 mg/kg; settings: mouse, in vivo; how it was run: as §2
Mus musculus [17] = test: Anti-pentylenetetrazole activity at 0.5 hr in mice […]; +=Compound is active at 300 mg/kg; format: functional, organism-based; how it was run: as §3
Mus musculus [18] = test: Tested for rotarod neurotoxicity, number of deaths from respiratory depression among four animals given a dose 600 mg/kg was reported
Mus musculus [19] = test: Tested for anti maximal electroshock activity at 0.5 hr at dose 100 mg/kg; ++=Compound is active at 100 mg/kg; format: functional, organism-based; how it was run: as §1

In the case of `Cl.NCC1CC(=O)N(Cc2ccccc2)C1=O` (stereo not given), the MES (Mus musculus [1]) is reported as “Not toxic”, the TD50 [2] is reported as 268 mg/kg and the PTZ (Mus musculus [3]) is reported as “Not toxic”. The PTZ (Mus musculus [4]) was “Not toxic”, the ED50 (Mus musculus [5]) was 108 mg/kg and the NT (Mus musculus [6]) was 4.

`CN1C(=O)CC(C)(c2ccccc2)C1=O` (stereo not given) [METHSUXIMIDE] showed an ED50 (Mus musculus [7]) of 76.3 mg/kg.

In the case of `CC(=O)NCC1CC(=O)N(Cc2ccccc2)C1=O` (stereo not given), the MES (Mus musculus [1]) is reported as “Not toxic”, the MES (Mus musculus [8]) is reported as “active at 300 mg/kg” and the NT (Mus musculus [9]) is reported as 0. For the same compound, the PTZ (Mus musculus [4]) was “Not toxic” and the PTZ (Mus musculus [10]) was “active at 300 mg/kg”.

For `CN1C(=O)CC(c2ccccc2)C1=O` (stereo not given) [PHENSUXIMIDE], the ED50 (Mus musculus [7]) was 112 mg/kg.

In the case of `O=C1CC(CNCc2ccccc2)C(=O)N1Cc1ccccc1` (stereo not given), the PTZ (Mus musculus [11]) is reported as “Not toxic”, the MES (Mus musculus [1]) is reported as “Not toxic” and the TD50 [12] is reported as 267 mg/kg. The NT (Mus musculus [13]) was 4, the ED50 (Mus musculus [14]) was 136 mg/kg and the PTZ (Mus musculus [4]) was “Not toxic”.

In the case of `CC1(CN)CC(=O)N(Cc2ccccc2)C1=O` (stereo not given), the MES (Mus musculus [15]) is reported as “active at 300 mg/kg”, the PTZ (Mus musculus [3]) is reported as “Not toxic” and the PTZ (Mus musculus [4]) is reported as “Not toxic”. For the same compound, the ED50 (Mus musculus [5]) was 66.4 mg/kg, the TD50 [16] was 228 mg/kg and the NT (Mus musculus [6]) was 2.

For `CC(=O)NCC1(C)CC(=O)N(Cc2ccccc2)C1=O` (stereo not given), the PTZ (Mus musculus [17]) was “active at 300 mg/kg”, the NT (Mus musculus [18]) was 0 and the MES (Mus musculus [1]) was “Not toxic”. The MES (Mus musculus [19]) was “active at 100 mg/kg” and the PTZ (Mus musculus [4]) was “Not toxic”.
